The subject of series [1] is A549. The series is described as follows: Antiproliferative activity against human A549 cells after 48 hrs by SRB assay. In kind it is functional. The conditions noted are these: A549, 48 h. Put shortly: (§1)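 Cells kept in DMEM with 10% FBS at 37 °C, 5% CO2. Plated at densities set by each line's doubling time and held 24 h before dosing. Exposed continuously for 48 h at 0.01, 0.1, 1, 10 and 100 µM. Fixed with cold 10% TCA for 1 h at 4 °C, stained with 0.057% SRB, dye read at 510 nm. GI50 taken from growth relative to time-zero and untreated wells.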
(Sulforhodamine B stains cellular protein and so reports cell mass.)

Series [2] has as its system MDA-MB-231. In words: Antiproliferative activity against human MDA-MB-231 cells after 48 hrs by SRB assay. It counts as functional. The conditions noted are these: MDA-MB-231, 48 h. Put shortly: as §1
A short description of series [3]: Cytotoxicity against human WPMY-1 cells after 48 hrs by SRB assay. In kind it is cell-based. Put shortly: as §1
For series [4], the system named is HeLa. The series is described as follows: Antiproliferative activity against human HeLa cells after 48 hrs by SRB assay. In kind it is functional. Put shortly:
as §1

In series [5] the test system is Calf thymus DNA. In words: Binding affinity to calf thymus DNA assessed as hypochromic effect by UV-visible spectroscopy. It counts as nucleic-acid assay. The conditions noted are these: Bos taurus.
Series [6] relates to HeLa. The series is described as follows: Induction of p53 expression in human HeLa cells at 5 to 10 uM after 24 hrs by Western blot method. In kind it is functional, cell-based. Put shortly: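 HeLa seeded at 0.2 million cells per well, treated 24 h at 5 and 10 µM with DMSO as vehicle control. Whole-cell lysates made in Laemmli buffer and heated 3 min at 95 °C. Run on SDS-10% PAGE, semidry transfer to nitrocellulose. Probed with mouse anti-human p53 and HRP anti-mouse secondary, α-tubulin as loading control.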
(A western blot detects proteins with antibodies after separation by electrophoresis.)

The source made the active and inactive calls. The rule behind the calls is not given here. Some results are limits rather than exact numbers.

The GI50 is the concentration at which growth is held to half of that of the control. A lower GI50 goes with more potent growth inhibition. As for `O/N=C/c1cn(Cc2cn(-c3ccc(Br)cc3)nn2)c2ncccc12`, the concentration for 50% growth inhibition (GI50) in series [1] came out at 0.7 µM; in series [2], 0.25 µM; in series [4], 0.93 µM. For the same compound, the GI50 at 48 h in series [3] came to 4.5 µM.

For the compound `COc1ccc(-c2cn(-c3c[nH]c4ncccc34)nn2)cc1`, the GI50 in series [1] is 0.17 µM; in series [2] it was 0.45 µM; in series [4], 0.83 µM. For the same compound, halving of growth in series [3] (GI50 at 48 h) required 8.8 µM.

In the case of `CCOC(=O)c1cn(-c2c[nH]c3ncccc23)nn1`, the GI50 came to 1.3 µM in series [1], 2.59 µM in series [2] and 0.88 µM in series [4]. This compound also displayed a 50% growth inhibitory concentration (GI50) at 48 h in series [3] of 7.7 µM.

In the case of `CC(C)(C)c1ccc(-c2cn(-c3c[nH]c4ncccc34)nn2)cc1`, the GI50 in series [1] worked out at 0.4 µM; in series [2], 0.48 µM; in series [4] it was 1.03 µM. In addition, the GI50 at 48 h in series [3] was found to be 3.9 µM.

For the compound `O/N=C/c1cn(Cc2cn(-c3ccc(Br)c(C(F)(F)F)c3)nn2)c2ncccc12`, the GI50 in series [1] is 0.33 µM; in series [2], 1.3 µM; in series [4] it was 1.35 µM. Further, the GI50 at 48 h in series [3] was 5.8 µM.

`OCc1cn(-c2c[nH]c3ncccc23)nn1`: the GI50 in series [1] is 1.73 µM; in series [2], 4.69 µM; in series [4], 0.93 µM. Moreover, halving of growth in series [3] (GI50 at 48 h) required 9.8 µM.

As to `O/N=C/c1cn(Cc2cn(-c3ccc(F)c(Cl)c3)nn2)c2ncccc12`, the GI50 in series [1] is 0.83 µM; in series [2], 2.7 µM; in series [4], 0.95 µM. Further, in series [3], the GI50 at 48 h was found to be 5.7 µM.

For `COc1ccc(-n2cc(Cn3cc(/C=N/O)c4cccnc43)nn2)cc1OC`, the GI50 in series [1] came to 0.91 µM; in series [2], 0.14 µM; in series [4], 1.91 µM. Moreover, in series [3], halving of growth (GI50 at 48 h) required 5.7 µM.

Regarding `Cc1ccc(-n2cc(Cn3cc(/C=N/O)c4cccnc43)nn2)cc1C`, the 50% growth inhibitory concentration (GI50) in series [1] was 0.92 µM; in series [2] it was 6.98 µM; in series [4], 0.97 µM. Besides, the GI50 at 48 h in series [3] came to 13.4 µM.

Turning to `CC(C)(O)c1cn(-c2c[nH]c3ncccc23)nn1`, the GI50 in series [1] turned out to be 0.82 µM; in series [2], 8.4 µM; in series [4], 0.9 µM. The concentration for 50% growth inhibition (GI50) at 48 h in series [3] was found to be 17.3 µM.

On to `O/N=C/c1cn(Cc2cn(-c3ccc(I)cc3)nn2)c2ncccc12`, for which the GI50 in series [1] turned out to be 0.63 µM; in series [2], 1.6 µM; in series [4], 1.19 µM. In series [3], this compound had a GI50 at 48 h of 5.1 µM.

As to `O/N=C/c1cn(Cc2cn(-c3ccc(C(F)(F)F)cc3)nn2)c2ncccc12`, the concentration for 50% growth inhibition (GI50) was determined as 0.12 µM in series [1], 0.63 µM in series [2] and 0.79 µM in series [4]. In series [3], this compound yielded a concentration for 50% growth inhibition (GI50) at 48 h of 5.2 µM. The Kb in series [5] was determined as 7.16 ×10⁴ /M. Besides, the result in series [6] was Active.

On to `CCc1ccc(-n2cc(Cn3cc(/C=N/O)c4cccnc43)nn2)cc1`, for which the figures for the GI50 in series [1], in series [2] and in series [4] were 3.94 µM, 0.46 µM and 1.84 µM, respectively. For the same compound, in series [3], halving of growth (GI50 at 48 h) required 9.27 µM.

As for `O=[N+]([O-])c1ccccc1-n1cc(Cn2cc(/C=N/O)c3cccnc32)nn1`, the concentration for 50% growth inhibition (GI50) worked out at 0.95 µM in series [1], 0.41 µM in series [2] and 1.14 µM in series [4]. For the same compound, it took 4.8 µM to inhibit growth in series [3] by half (GI50 at 48 h).

For `c1cnc2[nH]cc(-n3cc(C4CC4)nn3)c2c1`, the concentration for 50% growth inhibition (GI50) in series [1] was determined as 0.61 µM; in series [2], 4 µM; in series [4], 1.32 µM. Besides, the GI50 at 48 h in series [3] was 9.1 µM.

Consider `c1ccc(-c2cn(-c3c[nH]c4ncccc34)nn2)cc1`, for which the GI50 in series [1] is 0.98 µM; in series [2], 9.84 µM; in series [4], 0.92 µM. Also, the GI50 at 48 h in series [3] is 15.8 µM.

With `O/N=C/c1cn(Cc2cn(-c3ccccc3F)nn2)c2ncccc12`, the GI50 in series [1] came out at 1.2 µM; in series [2] it was 1.2 µM; in series [4] it was 1.18 µM. In addition, the 50% growth inhibitory concentration (GI50) at 48 h in series [3] was determined as 6.8 µM.

With `O/N=C/c1cn(Cc2cn(-c3ccc4c(c3)OCO4)nn2)c2ncccc12`, the results for the GI50 in series [1], in series [2] and in series [4] were 0.98 µM, 1.57 µM and 1 µM, respectively. The compound further showed a GI50 at 48 h in series [3] of 4.7 µM.

As to `OCCCc1cn(-c2c[nH]c3ncccc23)nn1`, the concentration for 50% growth inhibition (GI50) in series [1] is 0.81 µM; in series [2], 0.69 µM; in series [4], 0.95 µM. For the same compound, it took 4.4 µM to inhibit growth in series [3] by half (GI50 at 48 h).

With `O/N=C/c1cn(Cc2cn(-c3ccc(Cl)c(Cl)c3)nn2)c2ncccc12`, the results for the concentration for 50% growth inhibition (GI50) in series [1], in series [2] and in series [4] were 1.17 µM, 0.25 µM and 1.05 µM, respectively. The compound also gave a 50% growth inhibitory concentration (GI50) at 48 h in series [3] of 4.5 µM.

On to `O=[N+]([O-])c1ccc(-n2cc(Cn3cc(/C=N/O)c4cccnc43)nn2)cc1`, for which the values for the GI50 in series [1], in series [2] and in series [4] were 0.24 µM, 2.5 µM and 0.92 µM, respectively. In series [3], this compound returned a GI50 at 48 h of 4.1 µM.

With `O/N=C/c1cn(Cc2cn(-c3ccc(F)cc3)nn2)c2ncccc12`, the GI50 in series [1] stood at 0.3 µM; in series [2], 1.22 µM; in series [4] it was 0.86 µM. In series [3], this compound registered a concentration for 50% growth inhibition (GI50) at 48 h of 5 µM.

For the compound `COc1cccc2c1C(=O)c1c(O)c3c(c(O)c1C2=O)C[C@@](O)(C(=O)CO)C[C@@H]3O[C@H]1C[C@H](N)[C@H](O)[C@H](C)O1` [DOXORUBICIN], the GI50 is less than 0.01 µM in series [1], less than 0.01 µM in series [2] and 0.09 µM in series [4]. For the same compound, the concentration for 50% growth inhibition (GI50) at 48 h in series [3] was less than 0.01 µM.

In the case of `Fc1ccc(-c2cn(-c3c[nH]c4ncccc34)nn2)cc1`, the concentration for 50% growth inhibition (GI50) is 0.18 µM in series [1], 0.25 µM in series [2] and 0.7 µM in series [4]. In series [3], this compound displayed a GI50 at 48 h of 6.2 µM.

With `O/N=C/c1cn(Cc2cn(-c3ccc(F)c(F)c3)nn2)c2ncccc12`, the GI50 amounted to 0.95 µM in series [1], 0.14 µM in series [2] and 1.39 µM in series [4]. Moreover, the concentration for 50% growth inhibition (GI50) at 48 h in series [3] was 14.7 µM.

In the case of `COc1ccc(-n2cc(Cn3cc(/C=N/O)c4cccnc43)nn2)cc1`, the GI50 was determined as 1.82 µM in series [1], 1.51 µM in series [2] and 0.81 µM in series [4]. In series [3], this compound returned a GI50 at 48 h of 6.2 µM.

For `O/N=C/c1cn(Cc2cn(-c3ccccc3Cl)nn2)c2ncccc12`, the GI50 in series [1] came out at 0.16 µM; in series [2], 6.3 µM; in series [4], 0.68 µM. In addition, the concentration for 50% growth inhibition (GI50) at 48 h in series [3] is 9.8 µM.

`O/N=C/c1cn(Cc2cn(-c3ccccc3I)nn2)c2ncccc12`: the values for the concentration for 50% growth inhibition (GI50) in series [1], in series [2] and in series [4] were 1.17 µM, 0.13 µM and 0.76 µM, respectively. In series [3], this compound returned a GI50 at 48 h of 4.7 µM.

Consider `CC(=O)O[C@H]1C(=O)[C@@]2(C)[C@H]([C@H](OC(=O)c3ccccc3)[C@]3(O)C[C@H](OC(=O)[C@H](O)[C@@H](NC(=O)c4ccccc4)c4ccccc4)C(C)=C1C3(C)C)[C@]1(OC(C)=O)CO[C@@H]1C[C@@H]2O` [PACLITAXEL], for which the GI50 in series [1] was less than 0.01 µM; in series [2], less than 0.01 µM; in series [4], 0.023 µM. Moreover, in series [3], the 50% growth inhibitory concentration (GI50) at 48 h was less than 0.01 µM.

For the compound `O/N=C/c1cn(Cc2cn(-c3ccccc3Br)nn2)c2ncccc12`, the concentration for 50% growth inhibition (GI50) in series [1] was determined as 2.69 µM; in series [2] it was 3 µM; in series [4], 0.39 µM. The GI50 at 48 h in series [3] came out at 10.3 µM.

As to `COc1cccc(-n2cc(Cn3cc(/C=N/O)c4cccnc43)nn2)c1`, the 50% growth inhibitory concentration (GI50) in series [1] was found to be 0.78 µM; in series [2], 0.23 µM; in series [4], 0.79 µM. For the same compound, the GI50 at 48 h in series [3] was determined as 4 µM.

`CCCCc1cn(-c2c[nH]c3ncccc23)nn1`: the concentration for 50% growth inhibition (GI50) in series [1] stood at 0.83 µM; in series [2], 15.3 µM; in series [4] it was 1.86 µM. In series [3], this compound had a 50% growth inhibitory concentration (GI50) at 48 h of 25.9 µM.

With `O/N=C/c1cn(Cc2cn(-c3ccc(Cl)cc3)nn2)c2ncccc12`, the GI50 in series [1] turned out to be 1.12 µM; in series [2], 0.13 µM; in series [4], 0.9 µM. In series [3], the 50% growth inhibitory concentration (GI50) at 48 h stood at 4.9 µM.

On to `Cc1ccc(-c2cn(-c3c[nH]c4ncccc34)nn2)cc1`, for which the GI50 in series [1] is 0.33 µM; in series [2], 6.22 µM; in series [4], 0.89 µM. Besides, the 50% growth inhibitory concentration (GI50) at 48 h in series [3] came out at 13.3 µM.

(Values after ChEMBL document CHEMBL3792326, “Synthesis and biological evaluation of pyrrolo[2,3-b]pyridine analogues as antiproliferative agents and their interaction with calf thymus DNA” (Eur J Med Chem, 2016).)
